Screening results as filed in PubChem BioAssay.
This is a sample that favours compounds with a hit; in the whole collection about 3.5% have one here.
MrgX1 PAM = positive allosteric modulators of MrgX1, primary screen, HEK293 cells, Fluo-4 calcium flux. Mas-related G-protein coupled receptor member X1 (Homo sapiens), Q96LB2. FDSS; hits give high values. B-score at 10 µM. 310,000 compounds, 0.63% hits;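 active means plate-corrected calcium response at least 3 library SD above typical, normal starting fluorescence, not activating the receptor alone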;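 further: compound read alongside a low EC10 to EC30 dose of BAM8-22 agonist; peak minus trough fluorescence over baseline measured at the second addition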
Target sequence (Q96LB2 whole entry, looked up): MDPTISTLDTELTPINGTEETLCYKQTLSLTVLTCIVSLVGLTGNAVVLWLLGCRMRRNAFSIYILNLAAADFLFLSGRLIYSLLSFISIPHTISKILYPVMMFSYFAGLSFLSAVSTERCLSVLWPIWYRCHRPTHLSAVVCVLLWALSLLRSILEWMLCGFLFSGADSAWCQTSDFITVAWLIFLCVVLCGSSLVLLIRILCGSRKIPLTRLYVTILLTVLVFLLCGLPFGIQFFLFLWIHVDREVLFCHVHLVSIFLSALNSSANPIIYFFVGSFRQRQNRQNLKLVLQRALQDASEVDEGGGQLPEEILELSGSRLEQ
RGS4 inh = RGS4 inhibitors, primary screen, cell-based, HEK293 M3R inducible RGS4, calcium flux. Fluo-4 calcium flux; hits give high values; triggered by carbachol at its EC20. Regulator of G-protein signaling 4 (Homo sapiens), P49798. B-score at 10 µM. 310,000 compounds, 0.45% hits;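 active means B-score, a plate-corrected calcium signal, over three deviations above library mean, with baseline fluorescence within five deviations of library mean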;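 further: RGS4 expression induced by doxycycline in cells with stable M3 receptor; B-score is computed from the integrated fluorescence ratio over baseline after carbachol; higher B-score means a larger calcium signal and so more RGS4 inhibition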
Target sequence (P49798 whole entry, looked up): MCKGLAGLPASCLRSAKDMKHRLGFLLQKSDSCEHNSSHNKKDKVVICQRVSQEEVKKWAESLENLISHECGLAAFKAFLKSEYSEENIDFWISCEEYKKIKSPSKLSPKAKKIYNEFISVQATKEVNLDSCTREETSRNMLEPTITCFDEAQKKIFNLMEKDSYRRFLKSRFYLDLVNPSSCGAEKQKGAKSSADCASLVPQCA
MrgX1 agonist = agonists of human MrgX1 receptor, primary screen, HEK293 cells, Fluo-4 calcium flux. AID 588627, 2011. Fluo-4 calcium fluorescence, agonist mode; hits give high values. Mas-related G-protein coupled receptor member X1 (Homo sapiens), Q96LB2. B-score at 10 µM. 310,000 compounds, 0.44% hits;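 active means calcium response B-score plate-corrected fluorescence ratio at least 3 library SD, with starting fluorescence B-score inside 5 SD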
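Material: MrgX1-expressing HEK293 cells / Dosing: compound as first of three additions / Incubation: overnight seeding, then 1 h dark dye loading / Signal: Fluo-4 NW calcium fluorescence / Evaluation: B-scored fluorescence response ratio / Benchmarks: positive and negative control wells on each plate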
RGS4 pot = RGS4 potentiators or activators, primary screen, cell-based, HEK293 M3R inducible RGS4, calcium flux. AID 463111, 2010. carbachol calcium flux Fluo4; hits give low values. B-score at 10 µM. 310,000 compounds, 0.92% hits;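 active means B-score of the integrated calcium signal more than 4 SD below the library mean, with starting fluorescence not abnormally high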;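 further: negative B-score means reduced calcium response which marks RGS4 activation or potentiation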
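test system = M3R-expressing HEK293 line, RGS4 induced by doxycycline | probe or stimulus = carbachol at ECmax as muscarinic agonist stimulus | timing = dye loading 30 min 37 °C, buffer rest 30 min RT | signal = calcium dye Fluo4 fluorescence | evaluation = B score from integrated fluorescence ratio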
MrgX1 antagonist = antagonists of human MrgX1 receptor, primary screen, HEK293 cells, Fluo-4 calcium flux. Mas-related G-protein coupled receptor member X1 (Homo sapiens), Q96LB2. BAM8-22 antagonism; hits give low values. B-score at 10 µM. 310,000 compounds, 1.3% hits. AID 588676, 2011;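 active means calcium-response B-score plate-corrected more than 3 library SD below zero, starting fluorescence within 5 deviations, no agonist response on first addition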;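 further: peak minus trough fluorescence over baseline after final BAM8-22 challenge near maximal dose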
* = called active by the depositor; i = inactive; / = not tested or not shown.

SMILES	MrgX1 PAM	RGS4 inh	MrgX1 agonist	RGS4 pot	MrgX1 antagonist
COc1ccc(/C=N/OC/C(O)=C(\C#N)c2nc3ccccc3[nH]2)cc1	i	i	i	i	-5.62*
CCOCCCNS(=O)(=O)c1ccccc1	i	i	i	i	i
CC(OC(=O)C1CC1C)C(=O)Nc1ncc(Cl)cc1Cl (configuration not stated)	i	i	i	i	i
Cn1c(=O)c(C(=O)NNC(=O)c2ccccc2Br)c(O)c2ccccc21	8.45*	i	i	i	i
COc1ccc(-c2c(C#N)c(N)nc3sc(C(=O)c4ccccc4)c(N)c23)cc1	i	i	i	i	i
N#C/C(=C\c1ccc(O)c(O)c1)C(=O)NCCCc1ccccc1	6.74*	i	i	i	i
CC(C)C(C(=O)O)N1C(=O)/C(=C/c2cccn2C)SC1=S (configuration not stated)	i	/	i	/	i
COc1ccc(CN(CCNC(=O)CCCCC(=O)NCCN(Cc2ccc(OC)cc2)C(C)C)C(C)C)cc1	i	i	i	-9.15*	i
COc1ccc2c(c1OC)C(=O)OC2Nc1nc(-c2cc3ccccc3oc2=O)cs1 (configuration not stated)	i	i	i	i	i
COc1ccc(CCNC(=O)c2ccc3c(c2)NC(=O)C(CSCc2cc(C)ccc2C)N3)cc1OC (configuration not stated)	i	i	27.5*	i	i
O=C1Cc2ccccc2Sc2cc(OCCCN3CCCCC3)ccc21	i	i	i	i	i
COc1ccc(N2CCN(C(=O)c3cccnc3SCc3cccc(Br)c3)CC2)cc1	i	i	i	i	i
CN(Cc1ccco1)C(=O)Cn1cc(S(=O)(=O)N2CCCC2)c(S(=O)(=O)N2CCCC2)c1	i	i	i	i	i
COc1cc(/C=C/C(=O)NCCc2ccc(S(N)(=O)=O)cc2)ccc1OCC#N	11.7*	i	i	i	i
c1ccc(SSc2ccccn2)nc1	i	i	31.6*	i	i
O=c1c2cc(Cl)ccc2nc(-c2ccccc2)n1O	i	i	i	i	i
COc1ccc(CNC(=O)C(c2ccco2)N(Cc2cccs2)C(=O)Cc2cccs2)cc1 (configuration not stated)	i	i	i	i	i
CN(C)CCCN1C(=O)C(O)=C(C(=O)c2cccs2)C1c1cccc([N+](=O)[O-])c1 (configuration not stated)	6.55*	i	i	i	i
CCCCCCCCCCCCOC(=O)C[N+](C)(C)C	i	i	i	-8.95*	i
C=C(C)CNC(=S)N/N=C(\C)c1ccc(Cl)s1	i	i	i	i	-6.07*
CCC(c1nnnn1Cc1cccs1)N1CCN(c2nc3ccccc3s2)CC1 (configuration not stated)	i	i	i	i	i
CCOC(=O)c1cnc(-c2ccc(C(F)(F)F)cn2)[nH]c1=O	i	i	i	i	i
N#C/C(=C\c1cccs1)C(=O)Nc1ccccn1	i	i	i	i	-4.93*
COc1cc(/C=C2/C(=O)NN(c3ccc(Cl)cc3)C2=O)cc(OC)c1O	i	i	44.2*	i	i
COc1ccc(C(=O)NC(=S)NNC(=O)c2cccc(C)c2)cc1	i	i	102*	-8.39*	i
SMILES	MrgX1 PAM	RGS4 inh	MrgX1 agonist	RGS4 pot	MrgX1 antagonist
O=C1Cc2ccccc2C(=O)N1CCc1ccccc1	i	i	i	i	-5.21*
CCOC(=O)/C(C#N)=C/c1c[nH]c2ccccc12	i	i	i	i	i
COc1ccc(OC)c(N(CC(N)=O)S(=O)(=O)c2ccc(OC)c(OC)c2)c1	11.9*	i	i	i	i
C=CCNc1nc(Nc2ccc(-c3nc4ccccc4o3)cc2)nc(N2CCOCC2)n1	i	i	i	-7.11*	i
COc1ccc(/C=N/NC(=O)C(=O)N2CCN(c3ccccc3OC)CC2)cc1	i	i	i	i	-4.78*
COc1ccc(NC2=C(NCCO)C(=O)c3ccccc3C2=O)cc1	i	i	i	i	i
CCOc1ccccc1N1CCN(C(=O)c2ccc(-c3ccc(OC(C)=O)cc3)cc2)CC1	i	i	i	i	i
COc1cc(/C=C2\SC(=S)N(N(C)c3ccccc3)C2=O)ccc1O	i	i	33.9*	i	i
Cc1ccc(/C(C#N)=C\c2ccc(N3CCOCC3)o2)cc1	i	i	i	i	i
CCCc1sc(N/N=C/c2ccccn2)nc1-c1ccc(F)cc1	i	6.5*	i	i	i
CC(=O)Nc1ccccc1NC(=O)c1ccccc1-c1ccccc1	i	i	i	i	i
C=CCNC(=O)C12CCC(C)(C(=O)[C@H]1Br)C2(C)C (some centres not stated)	i	i	i	i	i
C#CCOC(=O)Nc1cccn(Cc2c(Cl)cccc2Cl)c1=O	i	i	i	i	i
Clc1ccc(SCc2cc(-c3ccc(Cl)cc3)on2)cc1	i	i	i	-8.03*	i
Cc1ccc(-c2ccc(/C=N\NC(=O)c3cc4c(ccc5ccccc54)o3)o2)cc1[N+](=O)[O-]	i	i	i	i	i
C=CCN=C(C)C1=C(O)C(C)OC1=O (configuration not stated)	i	i	i	i	i
CC(=O)/C(=N/Nc1ccc([N+](=O)[O-])cc1)N1CCCc2ccccc21	i	i	i	i	i
CC(C)C(C(=O)O)N1C(=O)/C(=C/C=C/c2ccco2)SC1=S (configuration not stated)	i	i	i	i	-5.31*
Brc1ccc(-c2csc(Nc3nc(-c4ccc(Br)cc4)cs3)n2)cc1	i	i	i	i	-4.52*
Cc1ccc(NC(=O)CSc2cccc[n+]2[O-])c([N+](=O)[O-])c1	i	i	i	i	i
